Measured values: ChEMBL document CHEMBL4270591, “Exploitation of new chalcones and 4H-chromenes as agents for cancer treatment” (Eur J Med Chem, 2018)

What was measured:
[1] = tested on: MCF7; test: Anticancer activity against human MCF7 cells assessed as cell viability at 10 uM after 72 hrs by sulforhodamine B assay relative to control; format: functional; conditions: MCF7, 72 h, read-out: Activity
[2] = tested on: MCF-10A; test: Cytotoxicity against human MCF10A cells after 72 hrs by sulforhodamine B assay; format: cell-based
Outline: (§1)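 Cells seeded at 3000 cells/100 µL per well, left to adhere overnight (18-20 h), then exposed to a range of compound concentrations for 72 h. Vehicle control was 0.5% DMSO. Cytotoxicity was read by sulforhodamine B at 490 nm, with 690 nm as background. IC50 came from sigmoidal variable-slope nonlinear regression on log-transformed data, from at least three independent experiments, each in triplicate.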

[3] = tested on: Hs-578T; test: Anticancer activity against human Hs 578T cells assessed as cell viability at 30 uM after 72 hrs by sulforhodamine B assay relative to control; format: functional; conditions: read-out: Activity
[4] = tested on: Hs-578T; test: Anticancer activity against human Hs 578T cells after 72 hrs by sulforhodamine B assay; format: functional, cell-based; outline: as §1
[5] = Cytotoxicity against human MCF10A cells assessed as cell viability at 10 uM after 72 hrs by sulforhodamine B assay relative to control; format: cell-based, MCF-10A; conditions: read-out: Activity
[6] = tested on: MCF7; test: Anticancer activity against human MCF7 cells assessed as cell viability at 30 uM after 72 hrs by sulforhodamine B assay relative to control; format: functional; conditions: MCF7, 72 h, read-out: Activity
[7] = tested on: MCF7; test: Anticancer activity against human MCF7 cells after 72 hrs by sulforhodamine B assay; format: functional, cell-based; conditions: MCF7, 72 h; outline: as §1
[8] = Cytotoxicity against human MCF10A cells assessed as cell viability at 30 uM after 72 hrs by sulforhodamine B assay relative to control; format: cell-based, MCF-10A; conditions: read-out: Activity
[9] = tested on: Hs-578T; test: Anticancer activity against human Hs 578T cells assessed as cell viability at 10 uM after 72 hrs by sulforhodamine B assay relative to control; format: functional; conditions: read-out: Activity

Row | IC50 [4] | IC50 [7] | SMILES | viability at 10 µM [1] | IC50 [2] | viability at 30 µM [3] | viability at 72 h, 10 µM [5] | viability at 30 µM [6] | viability at 72 h, 30 µM [8] | viability at 10 µM [9]
1 | 10.3 µM | 5.94 µM | COc1cccc(C(=O)CC2C(C#N)=C(N)Oc3ccc(Br)cc32)c1 (stereo not drawn) | 51.2% | 18.9 µM | 37.9% | 101% | 34.4% | 43.7% | 71.5%
2 |  |  | COC(=O)C1=C(N)Oc2c(OC)cc(Br)cc2C1CC(=O)c1cccc(OC)c1 (stereo not drawn) | 142% |  |  |  | 94.9% |  | 
3 |  |  | Cc1ccc(C(=O)CC2C(C#N)=C(N)Oc3ccc(Br)cc32)cc1 (stereo not drawn) | 69% |  | 46.3% | 133% | 32.3% | 33.5% | 88.8%
4 | 0.52 µM |  | COc1cccc2c1C(=O)c1c(O)c3c(c(O)c1C2=O)C[C@@](O)(C(=O)CO)C[C@@H]3O[C@H]1C[C@H](N)[C@H](O)[C@H](C)O1 [DOXORUBICIN] |  | 1.54 µM |  |  |  |  | 
5 |  |  | COc1cccc(C(=O)/C=C/c2cc(Cl)ccc2O)c1 | 38.2% |  |  |  | 26.3% |  | 
6 |  |  | O=C(/C=C/c1cc(F)cc(F)c1O)c1ccccc1 | 110% |  | 114% | 37.4% | 37.6% | 41.4% | 96.5%
7 |  |  | COc1cc(Br)cc(/C=C/C(=O)c2ccc(C)cc2)c1O | 96.8% |  | 64.2% | 155% | 61.5% | 148% | 84.6%
8 |  |  | COc1cc(Br)cc2c1OC(N)=C(C#N)C2CC(=O)c1ccc(Cl)cc1 (stereo not drawn) | 49.6% |  | 90.7% | 36.8% | 33.3% | 41.6% | 90.7%
9 |  |  | COC(=O)C1=C(N)Oc2ccc(Cl)cc2C1CC(=O)c1ccccc1 (stereo not drawn) | 87.2% |  |  |  | 44.2% |  | 
10 |  |  | COC(=O)C1=C(N)Oc2c(OC)cc(Br)cc2C1CC(=O)c1ccc(Br)cc1 (stereo not drawn) | 50.2% |  |  |  | 31.9% |  | 
11 |  |  | COc1cccc(C(=O)/C=C/c2cc(Br)cc(OC)c2O)c1 | 77.3% |  | 69.8% | 33.5% | 63.1% | 47% | 74.2%
12 |  |  | COc1ccc(O)c(/C=C/C(=O)c2ccc(Cl)cc2)c1 | 86.9% |  | 102% | 35.7% | 29.3% | 48% | 106%
13 |  |  | N#CC1=C(N)Oc2c(F)cc(F)cc2C1CC(=O)c1ccccc1 (stereo not drawn) | 99.6% |  | 144% | 53.8% | 76.9% | 128% | 92.4%
14 |  |  | N#CC1=C(N)Oc2ccccc2C1CC(=O)c1ccccc1 (stereo not drawn) | 82.7% |  |  |  | 78.6% |  | 
15 |  |  | COC(=O)C1=C(N)Oc2ccc(Br)cc2C1CC(=O)c1ccc(Br)cc1 (stereo not drawn) | 72.5% |  | 94.8% | 39.9% | 34.8% | 43.2% | 90%
16 |  |  | O=C(/C=C/c1ccccc1O)c1ccccc1 | 71.9% |  |  |  | 32.1% |  | 

Row | IC50 [4] | IC50 [7] | SMILES | viability at 10 µM [1] | IC50 [2] | viability at 30 µM [3] | viability at 72 h, 10 µM [5] | viability at 30 µM [6] | viability at 72 h, 30 µM [8] | viability at 10 µM [9]
17 | 16.5 µM | 7.24 µM | N#CC1=C(N)Oc2ccc(Br)cc2C1CC(=O)c1ccc(Br)cc1 (stereo not drawn) | 47.2% | 14.7 µM | 93.8% | 32.6% | 34.2% | 43.6% | 67.6%
18 | 5.33 µM | 5.15 µM | COc1cc(Br)cc(/C=C/C(=O)c2ccc(Cl)cc2)c1O | 53.3% | 12.1 µM | 60.3% | 35.2% | 28% | 47.8% | 53.8%
19 |  |  | Cc1ccc(C(=O)/C=C/c2cccc(Br)c2)cc1 | 60.4% |  |  |  | 34% |  | 
20 |  |  | Cc1ccc(C(=O)CC2C(C#N)=C(N)Oc3ccc(Cl)cc32)cc1 (stereo not drawn) | 85.5% |  | 155% | 41.8% | 49% | 53.3% | 92.3%
21 |  |  | COC(=O)C1=C(N)Oc2c(OC)cc(Br)cc2C1CC(=O)c1ccc(Cl)cc1 (stereo not drawn) | 80.3% |  | 90.2% | 40.9% | 33.8% | 47.8% | 63%
22 | 1.6 µM | 2 µM | Cc1ccc(C(=O)/C=C/c2cc(Br)ccc2O)cc1 | 27.3% | 6.52 µM | 46.7% | 32.4% | 31.8% | 49.4% | 55.8%
23 |  |  | COc1cc(Br)cc(/C=C/C(=O)c2ccc(Br)cc2)c1O | 64.6% |  |  |  | 48.3% |  | 
24 |  |  | COc1cc(Br)cc(/C=C/C(=O)c2ccccc2)c1O | 67% |  | 106% | 34.4% | 28.1% | 40.7% | 46.9%
25 |  |  | COC(=O)C1=C(N)Oc2ccc(Br)cc2C1CC(=O)c1ccc(Cl)cc1 (stereo not drawn) | 67.6% |  |  |  | 32.4% |  | 
26 |  |  | Cc1ccc(C(=O)/C=C/c2cc(F)cc(F)c2O)cc1 | 33.9% |  |  |  | 35.3% |  | 
27 |  |  | COc1cc(Br)cc2c1OC(N)=C(C#N)C2CC(=O)c1ccccc1 (stereo not drawn) | 99.1% |  | 155% | 45.9% | 36.7% | 45.9% | 100%
28 |  |  | COC(=O)C1=C(N)Oc2ccc(Br)cc2C1CC(=O)c1ccccc1 (stereo not drawn) | 107% |  |  |  | 41.3% |  | 
29 |  |  | COC(=O)C1=C(N)Oc2c(OC)cccc2C1CC(=O)c1ccc(Cl)cc1 (stereo not drawn) | 89.8% |  |  |  | 63.8% |  | 
30 |  |  | COc1cc(Br)cc2c1OC(N)=C(C#N)C2CC(=O)c1ccc(Br)cc1 (stereo not drawn) | 39.7% |  |  |  | 33.1% |  | 
31 |  |  | COc1cc(Br)cc2c1OC(N)=C(C#N)C2CC(=O)c1ccc(C)cc1 (stereo not drawn) | 116% |  |  |  | 52.8% |  | 
